What is called IC50 is the concentration that gives 50% inhibition.

This note sets out measurements from ChEMBL document CHEMBL3808295, “Discovery of enantioselectivity of urea inhibitors of soluble epoxide hydrolase” (Eur J Med Chem, 2016).

Test [1] has as its target T1, Bifunctional epoxide hydrolase 2 (Homo sapiens, UniProt P34913).
T1 sequence (P34913 whole entry): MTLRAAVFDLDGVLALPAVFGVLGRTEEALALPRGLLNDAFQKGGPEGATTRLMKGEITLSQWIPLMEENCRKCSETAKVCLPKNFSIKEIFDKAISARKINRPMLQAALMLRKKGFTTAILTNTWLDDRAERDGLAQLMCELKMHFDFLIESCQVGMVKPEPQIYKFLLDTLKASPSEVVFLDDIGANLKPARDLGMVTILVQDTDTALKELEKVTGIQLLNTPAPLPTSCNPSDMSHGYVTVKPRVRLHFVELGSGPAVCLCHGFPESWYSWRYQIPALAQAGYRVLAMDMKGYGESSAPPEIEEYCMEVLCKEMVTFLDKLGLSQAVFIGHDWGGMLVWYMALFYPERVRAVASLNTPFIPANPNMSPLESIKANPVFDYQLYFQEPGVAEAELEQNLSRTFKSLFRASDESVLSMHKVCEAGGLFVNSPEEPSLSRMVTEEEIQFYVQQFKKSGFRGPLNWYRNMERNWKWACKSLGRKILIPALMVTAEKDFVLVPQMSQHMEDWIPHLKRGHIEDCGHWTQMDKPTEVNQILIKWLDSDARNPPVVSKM
The test is described as follows: Inhibition of soluble epoxide hydrolase (unknown origin) using 14,15-EET as substrate incubated for 20 mins by LC-MS/MS analysis.

For test [2], the target named is T2, Epoxide hydrolase 1 (Homo sapiens) (UniProt P07099).
T2 sequence (whole entry): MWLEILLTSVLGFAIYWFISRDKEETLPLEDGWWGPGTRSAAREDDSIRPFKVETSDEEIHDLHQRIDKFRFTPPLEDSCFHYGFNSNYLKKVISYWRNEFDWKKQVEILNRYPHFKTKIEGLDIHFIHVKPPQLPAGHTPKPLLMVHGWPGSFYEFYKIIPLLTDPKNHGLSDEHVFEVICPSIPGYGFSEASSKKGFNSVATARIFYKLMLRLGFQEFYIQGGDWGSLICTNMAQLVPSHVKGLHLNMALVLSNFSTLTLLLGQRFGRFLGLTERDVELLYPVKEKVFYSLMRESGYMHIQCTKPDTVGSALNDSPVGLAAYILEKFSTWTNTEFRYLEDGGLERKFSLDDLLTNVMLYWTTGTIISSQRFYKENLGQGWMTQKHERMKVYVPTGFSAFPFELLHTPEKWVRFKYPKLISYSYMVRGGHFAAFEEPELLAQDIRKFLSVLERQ
The test is described as follows: Inhibition of microsomal epoxide hydrolase in pooled human liver microsomes assessed as enzyme activity using styrene oxide as substrate at 10 uM incubated for 10 mins by UV-HPLC analysis relative to control. Also noted: scale not given: the % may be the effect or the level left. The procedure, abridged:
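Pooled human liver microsomes (0.2 mg/mL) incubated with styrene oxide (25 μM) and 10 μM test compound in 0.1 M Tris-HCl pH 9.0 at 37°C for 10 min; quenched with n-hexane, centrifuged, supernatant analysed by UV-HPLC (C18, 30°C, 40% methanol). Activity from styrene glycol formed, as percentage of control; valpromide positive control.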

Turning to `O=C(NCCCc1ccccc1)N1CCC[C@H]1c1ccccc1`, the IC50 in test [1] was determined as 332 nM. Moreover, the Activity in test [2] is 99.8%.

Consider `O=C(NCCCc1ccccc1)N[C@@H]1CCCc2ccccc21`, for which 13 nM corresponded to half-maximal inhibition in test [1] (IC50). The Activity in test [2] was 106%.

The compound `C[C@@H](NC(=O)NCCCc1ccccc1)c1ccccc1` displayed a 50% inhibitory concentration (IC50) in test [1] of 1730 nM. In addition, the Activity in test [2] was determined as 102%.

In test [1], `O=C(NCCCc1ccccc1)N[C@@H](CO)c1ccccc1` yielded an IC50 of 2740 nM. Further, the Activity in test [2] worked out at 102%.

The compound `CC[C@H](NC(=O)NCCCc1ccccc1)c1ccccc1` displayed an IC50 in test [1] of 36 nM. In addition, the Activity in test [2] came out at 106%.

In test [1], `C[C@H](NC(=O)NCCCc1ccccc1)c1ccccc1` had an IC50 of 44 nM. For the same compound, the Activity in test [2] turned out to be 84.6%.

`C[C@@H](NC(=O)NCCCc1ccc(S(N)(=O)=O)cc1)c1ccccc1` showed an IC50 in test [1] of 2030 nM. The Activity in test [2] was determined as 101%.

The compound `O=C(NCCCc1ccccc1)NCc1ccccc1` returned an IC50 in test [1] of 3260 nM. The Activity in test [2] amounted to 105%.

`CC[C@@H](NC(=O)NCCCc1ccccc1)c1ccccc1` had a 50% inhibitory concentration (IC50) in test [1] of 4500 nM. Moreover, the Activity in test [2] stood at 103%.

The compound `O=C(NCCCc1ccccc1)N[C@@H]1CCc2ccccc21` showed an IC50 in test [1] of 22 nM. Besides, the Activity in test [2] is 110%.

In turn, `CCC(C)NC(=O)NCCCc1ccccc1` (racemic) gave an IC50 in test [1] of 650 nM. The Activity in test [2] is 102%.

Turning to `O=C(NCCCc1ccccc1)N[C@H]1CCCc2ccccc21`, it took 13 nM to reach half-maximal inhibition in test [1] (IC50). In addition, the Activity in test [2] was 106%.

Compound `O=C(NCCCc1ccccc1)N[C@H](CO)c1ccccc1` registered an IC50 in test [1] of 20000 nM. In test [2], the Activity stood at 107%.

`C[C@@H](NC(=O)NCCCc1ccccc1)C1CCCCC1` had an IC50 in test [1] of 302 nM. Besides, the Activity in test [2] stood at 103%.

For `C[C@@H](NC(=O)NCCCc1ccccc1)c1cccc2ccccc12`, the midpoint of inhibition in test [1], the IC50, lay at 364 nM. In addition, in test [2], the Activity was determined as 98.7%.

In test [1], `C[C@H](NC(=O)NCCCc1ccccc1)c1cccc2ccccc12` registered an IC50 of 43 nM. Also, in test [2], the Activity was found to be 102%.

Turning to `CCCC(CCC)C(N)=O`, the Activity in test [2] amounted to 50.9%.

Take `C[C@H](NC(=O)NCCCc1ccc(S(N)(=O)=O)cc1)c1ccccc1`: in test [1], the IC50 was 22 nM. Further, in test [2], the Activity is 99.9%.

In test [1], `O=C(NCCCc1ccccc1)N[C@H]1CCc2ccccc21` displayed an IC50 of 65 nM. Moreover, in test [2], the Activity came out at 112%.

In turn, `C[C@H](NC(=O)NCCCc1ccccc1)C1CCCCC1` showed an IC50 in test [1] of 182 nM. Also, the Activity in test [2] was found to be 99.4%.

Take `O=C(NCCCc1ccccc1)N1CCC[C@@H]1c1ccccc1`: in test [1], the IC50 was 1510 nM. Moreover, the Activity in test [2] was 101%.

For `CC[C@H](C)NC(=O)NCCCc1ccccc1`, inhibition in test [1] was half-maximal at 63 nM (IC50). The Activity in test [2] came to 101%.
